The record followed here is ChEMBL document CHEMBL1125244, “4',5'-unsaturated 5'-halogenated nucleosides. Mechanism-based and competitive inhibitors of S-adenosyl-L-homocysteine hydrolase” (J Med Chem, 1991).

The target in test [1] is T1, Adenosylhomocysteinase (Mus musculus, UniProt P50247). The experiment in a line: Activity determined in mouse liver S-adenosyl-L-homocysteine hydrolase and expressed as KI values; NA= not applicable. In outline:
(§1)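 Partially purified mouse liver enzyme (38–55% ammonium sulfate fraction, stored at –70 °C), assayed in the synthetic direction. The mix held […] potassium phosphate, 2 mM 2-mercaptoethanol, 0.1 mM adenosine plus [³H]adenosine, 10 mM DL-homocysteine and 1.0 μM 2-deoxycoformycin, run 10–20 min at 37 °C. [³H]SAH was separated on Cellex-P and counted. Time-dependent inactivation constants came from the Kitz–Wilson method.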

Test [2] concerns Moloney murine leukemia virus. Nature of the test: Antiretroviral activity in the XC-plaque assay using Moloney leukemia virus (MoLV) as a model for human immunodeficiency virus (HIV). Format: functional, organism-based.
For test [3], the target named is T2, Adenosylhomocysteinase (Rattus norvegicus, UniProt P10760).
T2 sequence (P10760 whole entry): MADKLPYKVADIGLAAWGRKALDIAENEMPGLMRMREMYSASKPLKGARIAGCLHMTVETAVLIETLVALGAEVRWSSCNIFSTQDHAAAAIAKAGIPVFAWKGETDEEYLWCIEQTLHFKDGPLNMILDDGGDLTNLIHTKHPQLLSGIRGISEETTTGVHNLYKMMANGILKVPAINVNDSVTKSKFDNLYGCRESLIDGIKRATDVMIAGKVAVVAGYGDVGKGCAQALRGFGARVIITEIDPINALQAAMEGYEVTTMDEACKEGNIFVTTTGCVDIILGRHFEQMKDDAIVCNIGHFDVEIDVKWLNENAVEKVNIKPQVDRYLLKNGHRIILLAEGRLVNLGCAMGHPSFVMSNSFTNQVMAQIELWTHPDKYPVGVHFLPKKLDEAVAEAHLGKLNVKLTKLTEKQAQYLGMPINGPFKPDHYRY
Nature of the test: Activity determined in rat liver S-adenosyl-L-homocysteine hydrolase and expressed as KI values; NA= not applicable.

For test [4], the target named is T2, Adenosylhomocysteinase. The experiment in a line: Activity determined in rat liver S-adenosyl-L-homocysteine hydrolase and expressed as Kinactivator values; NA= not applicable.
The target in test [5] is T1, Adenosylhomocysteinase. Nature of the test: Activity determined in mouse liver S-adenosyl-L-homocysteine hydrolase and expressed as KI values.
In test [6] the target is T3, Adenosylhomocysteinase (Rattus norvegicus) (UniProt P10760).
T3 sequence (whole entry): T2 sequence (P10760 whole entry)

The target of test [7] is T2, Adenosylhomocysteinase. The experiment in a line: Activity determined in rat liver S-adenosyl-L-homocysteine hydrolase and expressed as Kinactivator values.
In test [8] the target is T2, Adenosylhomocysteinase. Nature of the test: (§2) Activity determined in rat liver S-adenosyl-L-homocysteine hydrolase and expressed as KI values.
Test [9] concerns the target Adenosylhomocysteinase (Mus musculus) (UniProt P50247).
The target in test [10] is T2, Adenosylhomocysteinase. Nature of the test: Competitive inhibitory activity against rat liver S-Adenosyl-homocysteine hydrolase.
Test [11] concerns the target T1, Adenosylhomocysteinase. Nature of the test: Activity determined in mouse liver S-Adenosyl-homocysteine hydrolase and expressed as KI values; NA= not applicable.
Test [12] concerns the target T2, Adenosylhomocysteinase. The experiment in a line: Activity determined in rat liver S-Adenosyl-homocysteine hydrolase and expressed as KI values; NA= not applicable.
The target of test [13] is T2, Adenosylhomocysteinase. Nature of the test: Activity determined in rat liver S-Adenosyl-L-homocysteine (SAH) Hydrolase and expressed as KI values; NA= not applicable.
Test [14] concerns the target T1, Adenosylhomocysteinase. Nature of the test: Activity determined in mouse liver S-Adenosyl-L-homocysteine (SAH) Hydrolase and expressed as KI values; NA= not applicable. A digest of the protocol:
as §1

Test [15] deals with T2, Adenosylhomocysteinase. Nature of the test: Time-dependent inhibitory activity against rat liver S-adenosyl-L-homocysteine hydrolase.
In test [16] the target is T3, Adenosylhomocysteinase (Rattus norvegicus). The description is as §2.

Molecules are shown by their SMILES. Values after ≈ are worked out from the molar mass of the structure shown.

T1 sequence (P50247 whole entry): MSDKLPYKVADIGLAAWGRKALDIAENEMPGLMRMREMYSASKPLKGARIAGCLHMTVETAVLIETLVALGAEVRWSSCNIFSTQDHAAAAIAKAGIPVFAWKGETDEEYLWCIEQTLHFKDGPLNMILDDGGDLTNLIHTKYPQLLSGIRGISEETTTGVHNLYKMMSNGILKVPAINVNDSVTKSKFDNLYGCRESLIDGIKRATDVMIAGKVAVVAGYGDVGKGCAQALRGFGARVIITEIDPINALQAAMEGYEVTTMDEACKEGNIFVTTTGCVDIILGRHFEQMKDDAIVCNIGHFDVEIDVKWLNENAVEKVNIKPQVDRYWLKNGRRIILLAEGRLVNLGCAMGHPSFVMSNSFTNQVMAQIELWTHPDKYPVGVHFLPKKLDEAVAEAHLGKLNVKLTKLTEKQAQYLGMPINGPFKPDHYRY
Chain of Adenosylhomocysteinase (Mus musculus) (P50247 2-432 limits assumed): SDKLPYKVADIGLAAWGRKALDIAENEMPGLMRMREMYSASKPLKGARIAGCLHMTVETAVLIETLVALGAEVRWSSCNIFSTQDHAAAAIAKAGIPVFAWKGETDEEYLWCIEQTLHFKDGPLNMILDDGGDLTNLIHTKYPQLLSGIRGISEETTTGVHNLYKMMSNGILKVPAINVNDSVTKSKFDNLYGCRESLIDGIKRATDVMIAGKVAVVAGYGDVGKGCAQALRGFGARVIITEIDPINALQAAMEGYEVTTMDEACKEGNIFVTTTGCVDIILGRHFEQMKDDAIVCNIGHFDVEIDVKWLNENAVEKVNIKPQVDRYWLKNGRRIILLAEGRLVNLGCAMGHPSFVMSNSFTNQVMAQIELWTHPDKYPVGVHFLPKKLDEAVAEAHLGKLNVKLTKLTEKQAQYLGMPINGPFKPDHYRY

Consider `Nc1ncnc2c1ncn2[C@H]1C[C@H](O)/C(=C/F)O1`, for which the values for the Ki result in [1], in test [3] and in test [4] were “Not Active”, “Not Active” and 150 µM, respectively. In addition, in test [2], the IC50 is 10 µg/mL (≈ 39.8 µM).

On to `Nc1ncnc2c1ncn2[C@@H]1O/C(=C/F)[C@@H](O)[C@H]1O`, for which the Ki was 1.04 µM in test [5], “Not Active” in test [7] and 2.4 µM in test [8]. The K inact in test [6] turned out to be 0.14 min⁻¹; in test [9] it was 0.23 min⁻¹. This compound displayed an IC50 in test [2] of 0.25 µg/mL (≈ 0.936 µM).

In the case of `Nc1ncnc2c1ncn2[C@@H]1O/C(=C\F)[C@@H](O)[C@@H]1O`, the Ki in test [10] is 11 µM; in test [11] it was “Not Active”; in [12], “Not Active”. Further, inhibition in test [2] was half-maximal at 1.2 µg/mL (≈ 4.49 µM) (IC50).

Turning to `Nc1ncnc2c1ncn2[C@@H]1O/C(=C(\F)Cl)[C@@H](O)[C@H]1O`, the Ki result in [1] was “Not Active”; in test [3] it was “Not Active”; in [4] it was 3 µM. Further, in test [2], half-maximal inhibition (IC50) was put at 1.3 µg/mL (≈ 4.31 µM).

Turning to `Nc1ncnc2c1ncn2[C@@H]1O/C(=C\F)[C@@H](O)[C@H]1O`, the Ki was 0.55 µM in test [5], “Not Active” in test [7] and 6.5 µM in test [8]. Further, the figures for the K inact in test [6] and in [9] were 0.8 min⁻¹ and 0.28 min⁻¹, respectively. Moreover, the IC50 in test [2] is 0.05 µg/mL (≈ 0.187 µM).

As to `Nc1ncnc2c1ncn2[C@H]1C[C@H](O)/C(=C\F)O1`, the Ki result in test [13] and in test [14] was “Not Active” in each case.

`Nc1ncnc2c1ncn2[C@@H]1O[C@H](CO)[C@@H](O)[C@@H]1O` [VIDARABINE] came in with a Ki in [5] of 30 µM. Half-maximal inhibition in test [2] (IC50) was put at 1 µg/mL (≈ 3.74 µM).

With `Nc1ncnc2c1ncn2[C@@H]1O/C(=C/F)[C@@H](O)[C@@H]1O`, the Ki in test [10] is 3.2 µM; in test [11], “Not Active”; in [12] it was “Not Active”. The same compound gave an IC50 in test [2] of 4.4 µg/mL (≈ 16.5 µM).

Take `Nc1ncnc2c1ncn2[C@@H]1O/C(=C(/F)Cl)[C@@H](O)[C@H]1O`: the results for the Ki in [10], in test [11] and in [12] were 1.5 µM, “Not Active” and “Not Active”, respectively. The same compound displayed a 50% inhibitory concentration (IC50) in [2] of 0.1 µg/mL (≈ 0.331 µM).

As to `Nc1ncnc2c1ncn2C1O[C@H](C(F)F)[C@@H](O)[C@H]1O` (stereo partly specified), the Ki was 10 µM in test [5], 9.7 µM in test [7] (read-out: Ki) and 9.7 µM in test [15]. This compound had an IC50 in [2] of 0.8 µg/mL (≈ 2.79 µM). Moreover, the K inact in test [16] came out at 0.04 min⁻¹; in [9], 0.6 min⁻¹.

For `Nc1ncnc2c1ncn2[C@@H]1O/C(=C\Cl)[C@@H](O)[C@H]1O`, the Ki result in test [1] is “Not Active”; in test [3], “Not Active”; in [4], 1.6 µM. The same compound had an IC50 in test [2] of 3.3 µg/mL (≈ 11.6 µM).
